Experimental data from ChEMBL document CHEMBL1146513, “Discorhabdins I and L, cytotoxic alkaloids from the sponge Latrunculia brevis” (J Nat Prod, 2004).
The source made the active and inactive calls. No cut-off for these calls is given here.

How the values were obtained:
LoVo [1] = test: Cytotoxicity against human doxorubicin-resistant LoVo cells by SRB assay; type: functional, cell-based
Procedure, shortened: (§1)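 Sulforhodamine B colorimetric staining quantifies cell growth and viability. Compounds were run in vitro against a 14-line tumour panel covering prostate, ovary, breast, melanoma, endothelial, NSCLC, leukaemia, pancreas and colon lines, with values reported as GI50.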

A549 = test: Cytotoxicity against human A549 cells by SRB assay; type: functional, cell-based; procedure, shortened: as §1
LoVo [2] = test: Cytotoxicity against human LoVo cells by SRB assay; type: functional, cell-based; procedure, shortened: as §1
SK-MEL-28 = test: Cytotoxicity against human SK-MEL-28 cells by SRB assay; type: functional, cell-based; procedure, shortened: as §1
HT-29 = test: Cytotoxicity against human HT-29 cells by SRB assay; type: functional; procedure, shortened: as §1
[3] = Cytotoxicity against human HMEC1 cells by SRB assay; type: cell-based; settings: hmec-1; procedure, shortened: as §1
SK-BR-3 = test: Cytotoxicity against human SKBR3 cells by SRB assay; type: functional, cell-based; procedure, shortened: as §1
IGROV = test: Cytotoxicity against human IGROV cells by SRB assay; type: functional, cell-based; procedure, shortened: as §1
DU-145 = test: Cytotoxicity against human DU145 cells by SRB assay; type: functional, cell-based; procedure, shortened: as §1
K562 = test: Cytotoxicity against human K562 cells by SRB assay; type: functional, cell-based; procedure, shortened: as §1
SK-OV-3 = test: Cytotoxicity against human SKOV3 cells by SRB assay; type: functional, cell-based; procedure, shortened: as §1
IGROV-ET = test: Cytotoxicity against human IGROV-ET cells by SRB assay; type: functional, cell-based; procedure, shortened: as §1
LNCaP = test: Cytotoxicity against human LNCAP cells by SRB assay; type: functional, cell-based; procedure, shortened: as §1
PANC-1 = test: Cytotoxicity against human PANC1 cells by SRB assay; type: functional, cell-based; procedure, shortened: as §1

## O=C1C=C[C@@]23C[C@@H](NC4=C2C2=NCCc5c[nH]c(c52)C4=O)SC3=C1 [1-DEBROMODISCORHABDIN B]
LoVo [1]
  Activity: Active
A549
  Activity: Active
LoVo [2]
  Activity: Active
SK-MEL-28
  Activity: Active
HT-29
  GI50: 350 nM
[3]
  Activity: Active
SK-BR-3
  Activity: Active
IGROV
  Activity: Active
DU-145
  Activity: Active
K562
  Activity: Active
SK-OV-3
  Activity: Active
IGROV-ET
  Activity: Active
LNCaP
  Activity: Active
PANC-1
  Activity: Active

## O=C([O-])C(F)(F)F.O=C1C2=C3C4=[N+](CCc5c[nH]c1c54)[C@@H]1C(=O)C=C4S[C@@H](C[C@@]43[C@H]1O)N2 [DISCORHABDIN L]
LoVo [1]
  Activity: Active
A549
  Activity: Active
LoVo [2]
  Activity: Active
SK-MEL-28
  Activity: Active
HT-29
  GI50: 120 nM
[3]
  Activity: Active
SK-BR-3
  Activity: Active
IGROV
  Activity: Active
DU-145
  Activity: Active
K562
  Activity: Active
SK-OV-3
  Activity: Active
IGROV-ET
  Activity: Active
LNCaP
  Activity: Active
PANC-1
  Activity: Active
